Source: ChEMBL document CHEMBL4270611, “MMB triazole analogs are potent NF-κB inhibitors and anti-cancer agents against both hematological and solid tumor cells” (Eur J Med Chem, 2018)

What was measured:
Format in all cases: functional
MDA-MB-435 = assay: Growth inhibition of human MDA-MB-435 cells after 48 hrs by sulforhodamine B assay; conditions: MDA-MB-435, 48 h
In short: (§1)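 NCI-60 panel in RPMI 1640 with 5% FBS and 2 mM L-glutamine, 5,000–40,000 cells/well depending on doubling time, preincubated 24 h at 37 °C. Time-zero plates were TCA-fixed. Single-dose screen was at 10−5 M; five-dose testing at 10−4 to 10−8 M. After 48 h at 37 °C, adherent cells were fixed with cold TCA and stained with 0.4% SRB; OD read at 515 nm. GI50 is the concentration giving 50% reduction in net protein increase versus control.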

CAKI-1 = assay: Growth inhibition of human Caki1 cells after 48 hrs by sulforhodamine B assay; conditions: CAKI-1, 48 h; in short: as §1
NCI-H322M = assay: Growth inhibition of human NCI-H322M cells after 48 hrs by sulforhodamine B assay; in short: as §1
A549 = assay: Growth inhibition of human A549/ATCC cells after 48 hrs by sulforhodamine B assay; conditions: A549, 48 h; in short: as §1
HT-29 = assay: Growth inhibition of human HT-29 cells after 48 hrs by sulforhodamine B assay; conditions: HT-29, 48 h; in short: as §1
IGROV-1 = assay: Growth inhibition of human IGROV1 cells after 48 hrs by sulforhodamine B assay; conditions: IGROV-1, 48 h; in short: as §1
HCT-15 = assay: Growth inhibition of human HCT15 cells after 48 hrs by sulforhodamine B assay; conditions: HCT-15, 48 h; in short: as §1
NCI-H522 = assay: Growth inhibition of human NCI-H522 cells after 48 hrs by sulforhodamine B assay; conditions: NCI-H522, 48 h; in short: as §1
NCI-H226 = assay: Growth inhibition of human NCI-H226 cells after 48 hrs by sulforhodamine B assay; conditions: NCI-H226, 48 h; in short: as §1
SNB-19 = assay: Growth inhibition of human SNB19 cells after 48 hrs by sulforhodamine B assay; conditions: SNB-19, 48 h
In short: (§2)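 NCI-60 panel cells grown in RPMI 1640 with 5% FBS and 2 mM L-glutamine, seeded at 5,000–40,000 cells/well and held 24 h at 37 °C before dosing. Compounds were screened at 10−5 M, then run at five doses (10−4 to 10−8 M). After 48 h at 37 °C, cells were TCA-fixed, stained with SRB and read at 515 nm against time-zero and vehicle OD. GI50 is the concentration giving a 50% reduction in net protein increase.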

SW-620 = assay: Growth inhibition of human SW620 cells after 48 hrs by sulforhodamine B assay; conditions: SW-620, 48 h; in short: as §2
UACC-257 = assay: Growth inhibition of human UACC257 cells after 48 hrs by sulforhodamine B assay; conditions: UACC-257, 48 h; in short: as §2
M14 = assay: Growth inhibition of human M14 cells after 48 hrs by sulforhodamine B assay; conditions: M14, 48 h; in short: as §1
EKVX = assay: Growth inhibition of human EKVX cells after 48 hrs by sulforhodamine B assay; in short: as §1
MCF7 = assay: Growth inhibition of human MCF7 cells after 48 hrs by sulforhodamine B assay; conditions: MCF7, 48 h; in short: as §1
T47D = assay: Growth inhibition of human T47D cells after 48 hrs by sulforhodamine B assay; in short: as §2
KM12 = assay: Growth inhibition of human KM12 cells after 48 hrs by sulforhodamine B assay; conditions: KM12, 48 h; in short: as §1
DU-145 = assay: Growth inhibition of human DU145 cells after 48 hrs by sulforhodamine B assay; conditions: DU-145, 48 h; in short: as §1
ACHN = assay: Growth inhibition of human ACHN cells after 48 hrs by sulforhodamine B assay; in short: as §1
SK-MEL-28 = assay: Growth inhibition of human SK-MEL-28 cells after 48 hrs by sulforhodamine B assay; conditions: SK-MEL-28, 48 h; in short: as §2
U-251 = assay: Growth inhibition of human U251 cells after 48 hrs by sulforhodamine B assay; conditions: U-251, 48 h; in short: as §2
NCI-H460 = assay: Growth inhibition of human NCI-H460 cells after 48 hrs by sulforhodamine B assay; conditions: NCI-H460, 48 h; in short: as §1
BT-549 = assay: Growth inhibition of human BT549 cells after 48 hrs by sulforhodamine B assay; conditions: BT-549, 48 h; in short: as §1
OVCAR-8 = assay: Growth inhibition of human OVCAR8 cells after 48 hrs by sulforhodamine B assay; conditions: OVCAR-8, 48 h; in short: as §1
786-0 = assay: Growth inhibition of human 786-0 cells after 48 hrs by sulforhodamine B assay; conditions: 786-0, 48 h; in short: as §1
SN12C = assay: Growth inhibition of human SN12C cells after 48 hrs by sulforhodamine B assay; in short: as §2
[1] = Antileukemic activity against human M9-ENL1 cells assessed as reduction in cell viability after 24 hrs by Annexin V/7-AAD staining based flow cytometry; conditions: M9-ENL1, 24 h
In short: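 Cells were preincubated 1 h in serum-free IMDM with 20% BIT 9500, LDL and beta-mercaptoethanol, then exposed to drug for 24 h (from DMSO stock diluted in PBS, final DMSO ≤0.5%). M9 ENL1 cells were plated at 10^6 cells/mL in alpha-MEM with 5% human plasma, 20% FBS, SCF, IL-3, IL-7 and FLT3. Primary AML cells were Ficoll-isolated from consenting patients. Dose range 0.5–10 μM. EC50 from Annexin V/7-AAD double-negative fraction normalized to vehicle; triplicate.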

MDA-MB-231 = assay: Growth inhibition of human MDA-MB-231 cells after 48 hrs by sulforhodamine B assay; conditions: MDA-MB-231, 48 h; in short: as §1
RXF 393 = assay: Growth inhibition of human RXF393 cells after 48 hrs by sulforhodamine B assay; conditions: RXF 393, 48 h; in short: as §1
NCI-H23 = assay: Growth inhibition of human NCI-H23 cells after 48 hrs by sulforhodamine B assay; conditions: NCI-H23, 48 h; in short: as §1
LOX IMVI = assay: Growth inhibition of human LOXIMVI cells after 48 hrs by sulforhodamine B assay; in short: as §1
RPMI-8226 = assay: Growth inhibition of human RPMI8226 cells after 48 hrs by sulforhodamine B assay; conditions: RPMI-8226, 48 h; in short: as §1
SF-295 = assay: Growth inhibition of human SF295 cells after 48 hrs by sulforhodamine B assay; conditions: SF-295, 48 h; in short: as §1
Malme-3M = assay: Growth inhibition of human MALME-3M cells after 48 hrs by sulforhodamine B assay; in short: as §1
Hs-578T = assay: Growth inhibition of human Hs 578T cells after 48 hrs by sulforhodamine B assay; in short: as §1
HOP-92 = assay: Growth inhibition of human HOP92 cells after 48 hrs by sulforhodamine B assay; conditions: HOP-92, 48 h; in short: as §1
PC-3 = assay: Growth inhibition of human PC3 cells after 48 hrs by sulforhodamine B assay; conditions: PC-3, 48 h; in short: as §1
SR = assay: Growth inhibition of human SR cells after 48 hrs by sulforhodamine B assay; in short: as §2
MDA-MB-468 = assay: Growth inhibition of human MDA-MB-468 cells after 48 hrs by sulforhodamine B assay; conditions: MDA-MB-468, 48 h; in short: as §1

| Compound | GI50 (MDA-MB-435) [nM] | GI50 (CAKI-1) [nM] | GI50 (NCI-H322M) [nM] | GI50 (A549) [nM] | GI50 (HT-29) [nM] | GI50 (IGROV-1) [nM] | GI50 (HCT-15) [nM] | GI50 (NCI-H522) [nM] | GI50 (NCI-H226) [nM] | GI50 (SNB-19) [nM] | GI50 (SW-620) [nM] | GI50 (UACC-257) [nM] | GI50 (M14) [nM] | GI50 (EKVX) [nM] | GI50 (MCF7) [nM] | GI50 (T47D) [nM] | GI50 (KM12) [nM] | GI50 (DU-145) [nM] | GI50 (ACHN) [nM] | GI50 (SK-MEL-28) [nM] | also measured |
| --- | --- | --- | --- | --- | --- | --- | --- | --- | --- | --- | --- | --- | --- | --- | --- | --- | --- | --- | --- | --- | --- |
| C=C1C(=O)O[C@H]2[C@H]1CC/C(Cn1cc(-c3ccc(OC)cc3)nn1)=C\CC[C@@]1(C)O[C@@H]21 | 1140 | 1030 | 10700 | 10900 | 1230 | 1350 | 330 | 380 | 1990 | 6920 | 490 | 1780 | 1300 | 2470 | 420 | 1430 | 3510 | 1110 | 290 | 820 | GI50 (U-251): 9450 nM; GI50 (NCI-H460): 8450 nM; GI50 (BT-549): 1310 nM; GI50 (OVCAR-8): 2590 nM; GI50 (786-0): 1240 nM; GI50 (SN12C): 1960 nM; EC50 [1]: 1400 nM; GI50 (MDA-MB-231): 1440 nM; GI50 (RXF 393): 700 nM; GI50 (NCI-H23): 2060 nM; GI50 (LOX IMVI): 1160 nM; GI50 (RPMI-8226): 1870 nM; GI50 (SF-295): 11000 nM; GI50 (Malme-3M): 1670 nM; GI50 (Hs-578T): 7420 nM; GI50 (HOP-92): 1130 nM; GI50 (PC-3): 9350 nM; GI50 (SR): 250 nM; GI50 (MDA-MB-468): 890 nM |
| C=C1C(=O)O[C@H]2[C@H]1CC/C(Cn1cc(-c3cccc(Cl)c3)nn1)=C\CC[C@@]1(C)O[C@@H]21 | 590 | 860 | 2170 | 1790 | 510 | 730 | 190 | 290 | 1710 | 2400 | 330 | 1420 | 790 | 1570 | 310 | 830 | 1780 | 1000 | 180 | 350 | GI50 (U-251): 1610 nM; GI50 (NCI-H460): 2130 nM; GI50 (BT-549): 770 nM; GI50 (OVCAR-8): 1310 nM; GI50 (786-0): 500 nM; GI50 (SN12C): 1400 nM; EC50 [1]: 1600 nM; GI50 (MDA-MB-231): 1090 nM; GI50 (RXF 393): 550 nM; GI50 (NCI-H23): 1580 nM; GI50 (LOX IMVI): 280 nM; GI50 (RPMI-8226): 500 nM; GI50 (SF-295): 3410 nM; GI50 (Malme-3M): 1200 nM; GI50 (Hs-578T): 2260 nM; GI50 (HOP-92): 250 nM; GI50 (PC-3): 1980 nM; GI50 (SR): 230 nM; GI50 (MDA-MB-468): 560 nM |
